Active and inactive are the calls of the source. No cut-off for these calls is given here.
Experiments:
[1] = system: PBMC; experiment: Immunostimulatory activity in human PBMC cells assessed as increase in LPS-induced TNF-alpha production at 2 uM incubated for 18 hrs by flow cytometry analysis; assay type: functional, cell-based
Procedure, shortened: (§1)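 Human PBMCs from healthy donors, 1 × 10^6 cells/mL in RPMI 1640 with 10% FBS, treated with 2 μM compound or 0.1% DMSO, without or with LPS 10 ng/mL, for 18 h at 37 °C. Supernatant cytokines quantified by cytometric bead array (human inflammatory panel) on a flow cytometer against recombinant standards. Four independent donors. Repeated-measures one-way ANOVA with Dunnett.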

[2] = system: PBMC; experiment: Immunostimulatory activity in human PBMC cells assessed as increase in IL-6 production at 2 uM incubated for 18 hrs by flow cytometry analysis; assay type: functional, cell-based; procedure, shortened: as §1
[3] = system: PBMC; experiment: Immunostimulatory activity in human PBMC cells assessed as increase in IL-8 production at 2 uM incubated for 18 hrs by flow cytometry analysis; assay type: functional, cell-based; procedure, shortened: as §1
[4] = system: K562; experiment: Cytotoxicity against human K562 cells cocultured with human PBMC cells assessed as inhibition of cell proliferation at 1 uM incubated with PBMC cells for 18 hrs followed by co-incubation with K562 cells for 4 hrs by SYTOX blue staining based flow cytometric analysis; assay type: functional
Procedure, shortened: (§2)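 Effector cells are freshly Ficoll-isolated human PBMCs, 4 × 10^5 per well, pretreated 18 h with compound or 0.1% DMSO. CFSE-labelled K562 or MEC1 targets, 1 × 10^4 per well, are then added at 40:1 effector:target ratio and co-incubated 4 h at 37 °C. Dead targets are CFSE+/Sytox blue+ by flow cytometry. Results are relative to vehicle. Duplicates; three (MEC1) or four (K562) independent experiments. One-way ANOVA with Dunnett.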

[5] = system: MEC1; experiment: Cytotoxicity against human MEC-1 cells cocultured with human PBMC cells assessed as inhibition of cell proliferation at 10 uM incubated with PBMC cells for 18 hrs followed by co-incubation with MEC-1 cells for 4 hrs by SYTOX blue staining based flow cytometric analysis; assay type: functional; procedure, shortened: as §2
[6] = system: Mus musculus; experiment: Immuno-adjuvant activity in NIH/OlaHsd mouse assessed as increase in ovalbumin specific IgG production in sera at 0.15 micromol administered subcutaneously on day 1 and as booster dose on day 21 and 28 with ovalbumin loaded liposomes by ELISA; assay type: functional, organism-based; details: dose 0.15 µmol, time 28.0 day
Procedure, shortened: (§3)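 Groups of 5 female NIH/OlaHsd mice, 2.0–2.5 months old, immunized with ovalbumin-loaded liposomes (10 μg ovalbumin per dose) containing 0.15 μmol adjuvant per dose. Liposomes were neutral (PC–cholesterol 7:5), anionic (PC–cholesterol–dicetylphosphate 7:5:1) or mannosylated (PC–cholesterol–mannose-PEG-PA 7:5:0.5). Serum ovalbumin-specific IgG, IgG1 and IgG2a measured 1 week after the second booster. Mean ± SEM.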

[7] = system: PBMC; experiment: Immunostimulatory activity in human PBMC cells assessed as increase in TNF-alpha production at 2 uM incubated for 18 hrs by flow cytometry analysis; assay type: functional, cell-based; procedure, shortened: as §1
[8] = system: MEC1; experiment: Cytotoxicity against human MEC-1 cells cocultured with human PBMC cells assessed as inhibition of cell proliferation at 100 nM incubated with PBMC cells for 18 hrs followed by co-incubation with MEC-1 cells for 4 hrs by SYTOX blue staining based flow cytometric analysis; assay type: functional; procedure, shortened: as §2
[9] = system: Mus musculus; experiment: Immuno-adjuvant activity in NIH/OlaHsd mouse assessed as increase in ovalbumin specific […] associated IgG2a production in sera at 0.30 micromol administered subcutaneously on day 1 and as booster dose on day 21 with ovalbumin loaded neutral liposomes and measured 1 week post booster dose by ELISA; assay type: functional, organism-based; details: dose 0.3 µmol, time 28.0 day
Procedure, shortened: (§4)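 Groups of 5 female NIH/OlaHsd mice, 2.0–2.5 months old, immunized with ovalbumin-loaded neutral liposomes (10 μg ovalbumin per dose) containing 0.30 μmol adjuvant per dose, plus one booster dose. Serum ovalbumin-specific IgG, IgG1 and IgG2a measured 1 week after the booster. Mean ± SEM of 5 mice.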

[10] = system: PBMC; experiment: Immunostimulatory activity in human PBMC cells assessed as increase in LPS-induced IL-6 production at 2 uM incubated for 18 hrs by flow cytometry analysis; assay type: functional, cell-based; procedure, shortened: as §1
[11] = system: Mus musculus; experiment: Immuno-adjuvant activity in NIH/OlaHsd mouse assessed as increase in ovalbumin specific […] associated IgG2a production in sera at 0.15 micromol administered subcutaneously on day 1 and as booster dose on day 21 and 28 with ovalbumin loaded liposomes by ELISA; assay type: functional, organism-based; details: dose 0.15 µmol, time 28.0 day; procedure, shortened: as §3
[12] = system: K562; experiment: Cytotoxicity against human K562 cells cocultured with human PBMC cells assessed as inhibition of cell proliferation at 100 nM incubated with PBMC cells for 18 hrs followed by co-incubation with K562 cells for 4 hrs by SYTOX blue staining based flow cytometric analysis; assay type: functional; procedure, shortened: as §2
[13] = system: PBMC; experiment: Immunostimulatory activity in human PBMC cells assessed as increase in LPS-induced IL-1beta production at 2 uM incubated for 18 hrs by flow cytometry analysis; assay type: functional, cell-based; procedure, shortened: as §1
[14] = system: PBMC; experiment: Immunostimulatory activity in human PBMC cells assessed as increase in IL-1beta production at 2 uM incubated for 18 hrs by flow cytometry analysis; assay type: functional, cell-based; procedure, shortened: as §1
[15] = Cytotoxicity against HEK-Blue hNOD2 cells assessed as reduction in metabolic activity at 20 uM incubated for 18 hrs by MTS assay; assay type: toxicity, cell-based; details: human, hek-blue hnod2, 18 h
Procedure, shortened: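 HEK-Blue NOD2 cells, 40 000 per well, exposed to 20 μM compound or 0.1% DMSO for 18 h at 37 °C, 5% CO2. Metabolic activity measured by MTS (CellTiter 96 AQueous One) reagent. Duplicates, two independent biological replicates.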

[16] = system: BMDC; experiment: Induction of mouse BMDC-mediated ovalbumin specific CD4+ T cell activation assessed as increase in CD25 expression at 10 uM incubated for 72 hrs by CFSE staining based flow cytometric analysis; assay type: functional
Procedure, shortened: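 BMDCs from C57BL/6 mouse tibia (7 days in GM-CSF 20 ng/mL, >90% CD11c+) pulsed 18 h with compound (1 or 10 μM) plus ovalbumin 50 μg/mL, then washed. They were cocultured 72 h with CFSE-labelled naive OT-II CD4+ T cells. CD25+/CFSE-low fraction of live Thy1.2+CD4+ cells read by flow cytometry; supernatant cytokines also measured. Duplicates of two independent experiments.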

[17] = system: Mus musculus; experiment: Immuno-adjuvant activity in NIH/OlaHsd mouse assessed as increase in ovalbumin specific […] associated IgG1 production in sera at 0.30 micromol administered subcutaneously on day 1 and as booster dose on day 21 with ovalbumin loaded neutral liposomes and measured 1 week post booster dose by ELISA; assay type: functional, organism-based; details: dose 0.3 µmol, time 28.0 day; procedure, shortened: as §4
[18] = system: PBMC; experiment: Immunostimulatory activity in human PBMC cells assessed as increase in LPS-induced IL-8 production at 2 uM incubated for 18 hrs by flow cytometry analysis; assay type: functional, cell-based; procedure, shortened: as §1
[19] = system: MEC1; experiment: Cytotoxicity against human MEC-1 cells cocultured with human PBMC cells assessed as inhibition of cell proliferation at 1 uM incubated with PBMC cells for 18 hrs followed by co-incubation with MEC-1 cells for 4 hrs by SYTOX blue staining based flow cytometric analysis; assay type: functional; procedure, shortened: as §2
[20] = system: K562; experiment: Cytotoxicity against human K562 cells cocultured with human PBMC cells assessed as inhibition of cell proliferation at 10 uM incubated with PBMC cells for 18 hrs followed by co-incubation with K562 cells for 4 hrs by SYTOX blue staining based flow cytometric analysis; assay type: functional; procedure, shortened: as §2

Which Activity [1] does the source give for `CCCCCCCCCCCCCCCCCC(=O)Oc1ccc(/C=C/C(=O)NCC(=O)N[C@H](C(=O)N[C@H](CCC(=O)OCC)C(=O)OCC)C(C)C)cc1OC` here?
Its Activity is “Active”.

And the Activity [2]?
Its Activity is “inactive”.

What about the Activity [3] of the same molecule?
The Activity was “inactive”.

What about the Activity [4] of the same molecule?
Its Activity is “Active”.

What about the Activity [5] of the same molecule?
The Activity was “Active”.

And the Activity [6]?
Its Activity is “Active”.

What about the Activity [7] of the same molecule?
Its Activity is “inactive”.

And the Activity [8]?
The Activity was “inactive”.

What about the Activity [9] of the same molecule?
Its Activity is “Active”.

And the Activity [10]?
The Activity was “Active”.

And the Activity [11]?
Its Activity is “Active”.

What about the Activity [12] of the same molecule?
Its Activity is “inactive”.

And the Activity [13]?
The Activity was “Active”.

And the Activity [14]?
Its Activity is “inactive”.

And the Activity [15]?
Its Activity is “Non-Toxic”.

And the Activity [16]?
The Activity was “Active”.

And the Activity [17]?
Its Activity is “Active”.

And the Activity [18]?
The Activity was “Active”.

What about the Activity [19] of the same molecule?
The Activity was “inactive”.

What about the Activity [20] of the same molecule?
Its Activity is “Active”.
